Results reported in ChEMBL document CHEMBL4261600 (Eur J Med Chem, 2018).

Columns and labels:
[1] = tested on: Phosphatidylinositol 4,5-bisphosphate 3-kinase catalytic subunit alpha isoform (Homo sapiens), P42336 [M1043I]; experiment: Binding affinity to human partial length PIK3CA M1043I mutant (R108 to N1068 residues) expressed in mammalian expression system assessed as remaining unbound target protein level at 1000 nM by Kinomescan method relative to control
Summary of the method: (§1)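 KINOMEscan competition-binding profiling across the panel of 468 kinases and mutants, with inhibitor tested at 1 μM. Binding is expressed as percent of control, with DMSO as the reference control.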

[2] = target: Cyclin-dependent kinase 9 (Homo sapiens, UniProt P50750); experiment: Inhibition of CDK9 in human MEC1 cells assessed as decrease in RNA polymerase 2 phosphorylation at Ser 2 residues in CTD domain after 2 hrs by immunoblotting analysis; assay type: cell-based
[3] = target: Serine/threonine-protein kinase Sgk2 (Homo sapiens) (UniProt Q9HBY8); experiment: Binding affinity to wild-type human partial length SGK2 (L54 to C427 residues) expressed in mammalian expression system assessed as remaining unbound target protein level at 1000 nM by Kinomescan method relative to control
[4] = MRT (0 to infinity) in mouse at 10 mg/kg, po by LC-MS/MS analysis; assay type: ADME, organism-based; details: in vivo
[5] = target: Mitogen-activated protein kinase 10 (Homo sapiens) (UniProt P53779); experiment: Binding affinity to wild-type human partial length JNK3 (V28 to Q422 residues) expressed in mammalian expression system assessed as remaining unbound target protein level at 1000 nM by Kinomescan method relative to control
Summary of the method: (§2)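 KINOMEscan binding panel of 468 kinases/mutants. Inhibitor was tested at a single concentration of 1 μM. Binding is reported as percent of control, defined relative to a DMSO control.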

[6] = Half life in Sprague-Dawley rat at 20 mg/kg, po by LC-MS/MS analysis; assay type: ADME, organism-based; details: in vivo
[7] = target: RAC-alpha serine/threonine-protein kinase (Homo sapiens) (UniProt P31749); experiment: Binding affinity to wild-type human partial length AKT1 expressed in bacterial expression system assessed as remaining unbound target protein level at 1000 nM by Kinomescan method relative to control
Summary of the method: (§3)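 Profiled in a KINOMEscan binding panel with the inhibitor at a single concentration of 1 μM. Binding to each kinase was read out as percent of control, relative to a DMSO control. Strong binders were defined as those with a percent control value below 1.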

[8] = target: Peripheral plasma membrane protein CASK (Homo sapiens) (UniProt O14936); experiment: Binding affinity to wild-type human partial length CASK (M1 to H315 residues) expressed in mammalian expression system assessed as remaining unbound target protein level at 1000 nM by Kinomescan method relative to control
Summary of the method: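 KINOMEscan competition binding profile across a panel of 468 kinases and mutants, with the inhibitor tested at a single concentration of 1 μM. Binding is reported as percent of control, meaning signal relative to a DMSO control.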

[9] = target: CDK7/Cyclin H/MNAT1 (Homo sapiens, UniProt P50613); experiment: Inhibition of recombinant full length His-tagged human CDK7/cyclin H/MNAT1 expressed in baculovirus expression system
[10] = target: Serine/threonine-protein kinase DCLK1 (Homo sapiens) (UniProt O15075); experiment: Binding affinity to wild-type human partial length DCAMKL1 (L270 to A662 residues) expressed in mammalian expression system assessed as remaining unbound target protein level at 1000 nM by Kinomescan method relative to control
[11] = target: Serine/threonine-protein kinase 16 (Homo sapiens) (UniProt O75716); experiment: Binding affinity to wild-type human partial length STK16 (G11 to I305 residues) expressed in bacterial expression system assessed as remaining unbound target protein level at 1000 nM by Kinomescan method relative to control
[12] = target: Tyrosine-protein kinase Fer (Homo sapiens) (UniProt P16591); experiment: Binding affinity to wild-type human partial length FER (S542 to T822 residues) expressed in bacterial expression system assessed as remaining unbound target protein level at 1000 nM by Kinomescan method relative to control
[13] = tested on: Tyrosine-protein kinase ABL1 (Homo sapiens), P00519 [H396P]; experiment: Binding affinity to human non-phosphorylated ABL1 H396P mutant (S229 to K512 residues) expressed in mammalian expression system assessed as remaining unbound target protein level at 1000 nM by Kinomescan method relative to control; summary of the method: as §1
[14] = target: Dual specificity mitogen-activated protein kinase kinase 1 (Homo sapiens) (UniProt Q02750); experiment: Binding affinity to wild-type human full length MEK1 (M1 to V393 residues) expressed in mammalian expression system assessed as remaining unbound target protein level at 1000 nM by Kinomescan method relative to control
Summary of the method: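 Single-point competition binding screen across a panel of 468 kinases and mutants, with the inhibitor at 1 μM. Binding is read out as percent of a DMSO control, and targets below 1 percent control were classed as strong binders.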

[15] = target: Dual specificity testis-specific protein kinase 1 (Homo sapiens) (UniProt Q15569); experiment: Binding affinity to wild-type human full length TESK1 (R37 to S626 residues) expressed in bacterial expression system assessed as remaining unbound target protein level at 1000 nM by Kinomescan method relative to control; summary of the method: as §3
[16] = Half life in mouse at 3 mg/kg, iv by LC-MS/MS analysis; assay type: ADME, organism-based; details: in vivo
[17] = target: Serine/threonine-protein kinase PAK 4 (Homo sapiens) (UniProt O96013); experiment: Binding affinity to wild-type human partial length PAK4 (Q144 to R438 residues) expressed in bacterial expression system assessed as remaining unbound target protein level at 1000 nM by Kinomescan method relative to control; summary of the method: as §2
[18] = target: Cyclin-dependent kinase-like 3 (Homo sapiens) (UniProt Q8IVW4); experiment: Binding affinity to wild-type human partial length CDKL3 (M1 to D327 residues) expressed in bacterial expression system assessed as remaining unbound target protein level at 1000 nM by Kinomescan method relative to control
[19] = target: Insulin-like growth factor 1 receptor (Homo sapiens) (UniProt P08069); experiment: Binding affinity to wild-type human partial length IGF1R (L972 to D1294 residues) expressed in bacterial expression system assessed as remaining unbound target protein level at 1000 nM by Kinomescan method relative to control
[20] = target: CDK3/Cyclin E (Homo sapiens, UniProt Q00526); experiment: Inhibition of recombinant GST-tagged human CDK3/cyclin E1; assay type: protein-complex assay
[21] = target: Tyrosine-protein kinase receptor TYRO3 (Homo sapiens) (UniProt Q06418); experiment: Binding affinity to wild-type human partial length TYRO3 (S497 to T814 residues) expressed in bacterial expression system assessed as remaining unbound target protein level at 1000 nM by Kinomescan method relative to control
[22] = target: 3-phosphoinositide-dependent protein kinase 1 (Homo sapiens) (UniProt O15530); experiment: Binding affinity to wild-type human full length PDPK1 (M1 to Q556 residues) expressed in bacterial expression system assessed as remaining unbound target protein level at 1000 nM by Kinomescan method relative to control; summary of the method: as §3
[23] = target: Serine/threonine-protein kinase mTOR (Homo sapiens) (UniProt P42345); experiment: Binding affinity to wild-type human partial length MTOR (L1382 to W2549 residues) expressed in mammalian expression system assessed as remaining unbound target protein level at 1000 nM by Kinomescan method relative to control

Sequence of Cyclin-dependent kinase 9 (P50750 whole entry, the tested form may be a part): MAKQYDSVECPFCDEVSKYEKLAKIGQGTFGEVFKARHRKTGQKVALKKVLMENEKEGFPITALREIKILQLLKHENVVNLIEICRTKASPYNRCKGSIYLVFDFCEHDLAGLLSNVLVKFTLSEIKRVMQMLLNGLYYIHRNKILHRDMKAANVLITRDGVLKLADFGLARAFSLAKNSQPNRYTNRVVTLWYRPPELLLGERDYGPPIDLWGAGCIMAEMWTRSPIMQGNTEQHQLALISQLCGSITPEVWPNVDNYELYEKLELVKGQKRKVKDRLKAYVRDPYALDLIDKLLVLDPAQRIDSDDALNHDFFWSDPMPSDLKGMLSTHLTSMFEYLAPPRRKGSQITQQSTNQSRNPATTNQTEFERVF
Sequence of CDK3/Cyclin E (P24864 whole entry, the tested form may be a part): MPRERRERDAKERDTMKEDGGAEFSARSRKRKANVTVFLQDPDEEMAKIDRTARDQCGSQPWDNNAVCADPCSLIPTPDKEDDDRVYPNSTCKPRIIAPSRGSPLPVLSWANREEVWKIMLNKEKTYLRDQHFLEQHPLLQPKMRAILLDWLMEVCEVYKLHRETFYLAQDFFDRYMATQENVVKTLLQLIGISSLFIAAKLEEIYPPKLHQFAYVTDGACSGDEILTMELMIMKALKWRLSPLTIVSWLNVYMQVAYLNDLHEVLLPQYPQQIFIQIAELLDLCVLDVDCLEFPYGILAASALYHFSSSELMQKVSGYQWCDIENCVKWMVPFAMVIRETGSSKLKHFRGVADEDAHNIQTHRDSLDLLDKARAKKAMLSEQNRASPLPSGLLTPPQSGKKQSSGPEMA
Sequence of CDK3/Cyclin E (Q00526 whole entry, the tested form may be a part): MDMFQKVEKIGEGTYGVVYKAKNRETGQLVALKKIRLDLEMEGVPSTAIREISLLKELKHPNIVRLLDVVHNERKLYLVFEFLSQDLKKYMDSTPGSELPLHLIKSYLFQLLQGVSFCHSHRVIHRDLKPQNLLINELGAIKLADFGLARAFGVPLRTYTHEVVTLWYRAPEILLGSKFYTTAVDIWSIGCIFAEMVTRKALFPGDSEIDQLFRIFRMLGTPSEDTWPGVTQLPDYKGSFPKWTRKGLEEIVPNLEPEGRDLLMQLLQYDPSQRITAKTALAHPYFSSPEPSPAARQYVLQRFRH
Sequence of Peripheral plasma membrane protein CASK (Homo sapiens) (O14936 whole entry, the tested form may be a part): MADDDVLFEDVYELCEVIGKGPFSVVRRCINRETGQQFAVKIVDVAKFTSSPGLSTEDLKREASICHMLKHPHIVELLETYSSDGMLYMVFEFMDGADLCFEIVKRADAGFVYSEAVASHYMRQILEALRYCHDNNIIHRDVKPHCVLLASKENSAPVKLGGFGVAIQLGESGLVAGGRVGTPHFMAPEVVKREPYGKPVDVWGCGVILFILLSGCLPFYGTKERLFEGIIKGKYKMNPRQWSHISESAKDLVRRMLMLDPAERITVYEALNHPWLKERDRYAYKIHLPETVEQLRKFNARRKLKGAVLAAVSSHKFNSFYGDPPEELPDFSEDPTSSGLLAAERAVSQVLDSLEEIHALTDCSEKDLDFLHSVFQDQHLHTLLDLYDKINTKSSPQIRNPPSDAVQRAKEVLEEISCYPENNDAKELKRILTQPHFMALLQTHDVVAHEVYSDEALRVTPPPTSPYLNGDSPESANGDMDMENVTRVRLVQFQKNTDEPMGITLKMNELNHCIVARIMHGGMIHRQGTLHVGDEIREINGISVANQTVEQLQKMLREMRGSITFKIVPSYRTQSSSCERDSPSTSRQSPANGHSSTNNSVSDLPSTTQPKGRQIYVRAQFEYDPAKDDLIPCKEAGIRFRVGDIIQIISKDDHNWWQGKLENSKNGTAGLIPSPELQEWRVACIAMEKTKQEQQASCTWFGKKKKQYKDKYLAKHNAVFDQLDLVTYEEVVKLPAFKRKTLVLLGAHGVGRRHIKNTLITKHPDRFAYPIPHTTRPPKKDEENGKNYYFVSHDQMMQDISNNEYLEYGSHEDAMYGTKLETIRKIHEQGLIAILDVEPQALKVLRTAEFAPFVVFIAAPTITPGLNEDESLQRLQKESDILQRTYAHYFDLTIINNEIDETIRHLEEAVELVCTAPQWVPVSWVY
Sequence of Cyclin-dependent kinase-like 3 (Homo sapiens) (Q8IVW4 whole entry, looked up, the tested form may be a part): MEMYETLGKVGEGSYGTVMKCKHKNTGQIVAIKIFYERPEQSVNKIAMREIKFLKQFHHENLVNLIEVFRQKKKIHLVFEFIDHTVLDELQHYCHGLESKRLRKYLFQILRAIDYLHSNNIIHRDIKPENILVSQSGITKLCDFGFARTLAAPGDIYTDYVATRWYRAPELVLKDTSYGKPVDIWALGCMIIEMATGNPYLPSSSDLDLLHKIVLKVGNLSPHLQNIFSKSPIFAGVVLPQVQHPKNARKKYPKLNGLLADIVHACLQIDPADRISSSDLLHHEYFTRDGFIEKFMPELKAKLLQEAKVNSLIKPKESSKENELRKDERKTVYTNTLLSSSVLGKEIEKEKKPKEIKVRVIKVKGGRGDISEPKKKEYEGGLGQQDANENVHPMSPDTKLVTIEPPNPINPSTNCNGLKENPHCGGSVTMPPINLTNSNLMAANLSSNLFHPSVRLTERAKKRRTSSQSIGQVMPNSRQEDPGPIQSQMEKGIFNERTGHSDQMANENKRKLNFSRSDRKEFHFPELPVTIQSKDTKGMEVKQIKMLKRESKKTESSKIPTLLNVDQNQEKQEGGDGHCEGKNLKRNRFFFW
Sequence of Dual specificity mitogen-activated protein kinase kinase 1 (Homo sapiens) (Q02750 whole entry, the tested form may be a part): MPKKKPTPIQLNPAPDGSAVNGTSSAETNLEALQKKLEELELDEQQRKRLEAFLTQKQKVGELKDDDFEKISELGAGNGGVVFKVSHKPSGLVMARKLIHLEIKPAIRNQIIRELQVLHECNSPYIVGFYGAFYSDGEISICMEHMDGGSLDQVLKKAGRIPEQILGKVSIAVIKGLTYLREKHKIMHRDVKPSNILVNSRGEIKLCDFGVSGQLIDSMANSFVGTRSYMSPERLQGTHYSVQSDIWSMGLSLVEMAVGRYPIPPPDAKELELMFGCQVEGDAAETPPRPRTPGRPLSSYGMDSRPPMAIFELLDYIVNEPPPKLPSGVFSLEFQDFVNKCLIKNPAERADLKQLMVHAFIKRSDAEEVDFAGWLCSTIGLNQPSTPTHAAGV
Sequence of RAC-alpha serine/threonine-protein kinase (Homo sapiens) (P31749 whole entry): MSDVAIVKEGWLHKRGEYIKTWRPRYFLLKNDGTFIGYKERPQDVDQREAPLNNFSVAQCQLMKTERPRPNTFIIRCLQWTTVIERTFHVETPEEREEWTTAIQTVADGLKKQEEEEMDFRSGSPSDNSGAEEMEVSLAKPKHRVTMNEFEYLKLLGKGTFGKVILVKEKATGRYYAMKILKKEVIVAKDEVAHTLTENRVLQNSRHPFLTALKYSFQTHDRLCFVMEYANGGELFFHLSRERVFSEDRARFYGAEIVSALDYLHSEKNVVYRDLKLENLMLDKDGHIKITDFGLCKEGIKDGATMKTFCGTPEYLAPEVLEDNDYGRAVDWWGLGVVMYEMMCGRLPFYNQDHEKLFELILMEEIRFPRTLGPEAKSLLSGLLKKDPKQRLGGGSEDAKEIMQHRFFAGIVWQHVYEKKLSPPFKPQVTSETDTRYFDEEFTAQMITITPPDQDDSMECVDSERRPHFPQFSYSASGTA
Sequence of Serine/threonine-protein kinase Sgk2 (Homo sapiens) (Q9HBY8 whole entry, the tested form may be a part): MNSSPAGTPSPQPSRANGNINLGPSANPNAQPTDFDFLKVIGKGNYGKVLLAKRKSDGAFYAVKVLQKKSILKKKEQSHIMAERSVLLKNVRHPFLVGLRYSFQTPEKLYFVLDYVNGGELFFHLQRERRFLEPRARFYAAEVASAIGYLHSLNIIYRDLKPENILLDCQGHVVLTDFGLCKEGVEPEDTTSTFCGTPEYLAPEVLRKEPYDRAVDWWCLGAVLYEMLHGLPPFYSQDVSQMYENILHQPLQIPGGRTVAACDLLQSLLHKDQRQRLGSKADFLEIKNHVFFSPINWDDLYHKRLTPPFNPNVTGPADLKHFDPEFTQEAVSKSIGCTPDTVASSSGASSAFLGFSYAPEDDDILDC
Sequence of Dual specificity testis-specific protein kinase 1 (Homo sapiens) (Q15569 whole entry, looked up, the tested form may be a part): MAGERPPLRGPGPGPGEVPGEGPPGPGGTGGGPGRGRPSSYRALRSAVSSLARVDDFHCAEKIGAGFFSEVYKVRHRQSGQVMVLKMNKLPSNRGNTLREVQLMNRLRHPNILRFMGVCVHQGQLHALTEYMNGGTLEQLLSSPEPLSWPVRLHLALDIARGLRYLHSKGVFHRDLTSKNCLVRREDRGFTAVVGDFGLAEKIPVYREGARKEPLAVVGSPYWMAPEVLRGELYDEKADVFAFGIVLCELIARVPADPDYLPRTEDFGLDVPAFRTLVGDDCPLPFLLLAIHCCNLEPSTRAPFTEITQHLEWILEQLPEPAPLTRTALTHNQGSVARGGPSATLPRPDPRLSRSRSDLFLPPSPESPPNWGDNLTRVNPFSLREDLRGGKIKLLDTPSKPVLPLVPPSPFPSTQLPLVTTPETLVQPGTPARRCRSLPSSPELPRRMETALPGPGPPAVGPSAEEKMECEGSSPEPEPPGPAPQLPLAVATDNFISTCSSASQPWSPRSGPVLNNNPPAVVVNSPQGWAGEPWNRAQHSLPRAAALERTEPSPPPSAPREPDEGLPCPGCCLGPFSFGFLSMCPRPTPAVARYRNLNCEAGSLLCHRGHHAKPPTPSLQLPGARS
Sequence of Mitogen-activated protein kinase 10 (Homo sapiens) (P53779 whole entry, the tested form may be a part): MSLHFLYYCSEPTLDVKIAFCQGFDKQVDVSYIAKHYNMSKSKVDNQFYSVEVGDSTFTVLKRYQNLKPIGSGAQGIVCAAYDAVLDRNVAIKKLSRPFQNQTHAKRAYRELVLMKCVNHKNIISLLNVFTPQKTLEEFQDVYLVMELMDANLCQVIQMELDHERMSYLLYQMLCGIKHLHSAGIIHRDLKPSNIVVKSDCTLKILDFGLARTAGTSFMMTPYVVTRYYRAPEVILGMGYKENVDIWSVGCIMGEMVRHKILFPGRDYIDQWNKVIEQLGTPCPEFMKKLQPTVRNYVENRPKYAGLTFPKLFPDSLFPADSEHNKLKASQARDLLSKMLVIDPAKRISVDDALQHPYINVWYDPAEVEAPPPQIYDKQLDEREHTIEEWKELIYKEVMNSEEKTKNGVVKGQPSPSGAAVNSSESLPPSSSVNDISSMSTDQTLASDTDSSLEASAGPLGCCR

Compound: COCCN[C@H]1CC[C@H](Nc2cc(-c3csc(NCC4(C#N)CCOCC4)n3)c(Cl)cn2)CC1
- Activity [1]: 95%
- EC50 [2]: < 0.1 µM
- inhibition [2]: Dose-dependent effect
- Activity [3]: 89%
- MRT inf [4]: 3.48 h
- Activity [5]: 7.1%
- half-life [6]: 3.37 h
- Activity [7]: 92%
- Activity [8]: 81%
- IC50 [9]: 1.72 µM
- Activity [10]: 100%
- Activity [11]: 76%
- Activity [12]: 88%
- Activity [13]: 75%
- Activity [14]: 100%
- Activity [15]: 92%
- half-life [16]: 1.72 h
- Activity [17]: 91%
- Activity [18]: 83%
- Activity [19]: 92%
- IC50 [20]: > 10 µM
- Activity [21]: 68%
- Activity [22]: 92%
- Activity [23]: 90%
